≈ marks a conversion by molar mass, not a printed value.

In ChEMBL document CHEMBL4261586, “Conjugation of a 5-nitrofuran-2-oyl moiety to aminoalkylimidazoles produces non-toxic nitrofurans that are efficacious in vitro and in vivo against multidrug-resistant Mycobacterium tuberculosis” (Eur J Med Chem, 2018) one finds MIC, Activity_index and Activity data, which are given here for 5 compounds.

Holding throughout (assay type): functional
Experiment [1] deals with Mycobacterium tuberculosis. The experiment is described as follows: Antimycobacterial activity against multidrug-resistant Mycobacterium tuberculosis 5023 harboring rpoB S531L/katG S315T mutation mutation after 7 days by resazurin microtitre plate assay. A digest of the protocol: (§1)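 REMA in Middlebrook 7H9 with OADC. Three-week culture vortexed with glass beads, adjusted to 1.0 McFarland (about 3×10⁸ bacteria/mL) and diluted 20-fold. Final concentrations 1.6–200 via 2-fold dilutions; growth control plus 1% ([…] diluted) control. 7 days at 35 °C, then 0.01% resazurin for 18 h; fluorescence ex 520/em 590 nm. MIC taken where fluorescence plateaued or matched the 1% control (t-test).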

Experiment [2] relates to Mycobacterium tuberculosis. The experiment is described as follows: Antimycobacterial activity against multidrug-resistant Mycobacterium tuberculosis 2712 harboring rpoB S531L/katG I335V/ahpC T10 mutation after 7 days by resazurin microtitre plate assay. A digest of the protocol: as §1
The subject of experiment [3] is Mycobacterium tuberculosis. The experiment is described as follows: Antitubercular activity against multidrug-resistant Mycobacterium tuberculosis 2712 infected in C57BL/6 mouse assessed as lung mass index at 28 mg/kg, po administered via gavage over 42 days (excluding weekends) cotreated with prothionamide, levofloxacin and p-aminosalicylic acid (reference value: 1.81 +/- 0.12).

The test system of experiment [4] is Mycobacterium tuberculosis. The experiment is described as follows: Antitubercular activity against multidrug-resistant Mycobacterium tuberculosis 2712 infected in C57BL/6 mouse assessed as colony forming units per lung mass units at 28 mg/kg, po administered via gavage over 42 days (excluding weekends) cotreated with prothionamide, levofloxacin and p-aminosalicylic acid (reference value: 85.7 +/- 5.3 x 10^3).

For experiment [5], the system named is Mycobacterium tuberculosis. The experiment is described as follows: Antimycobacterial activity against multidrug-resistant Mycobacterium tuberculosis 7106 harboring rpoB S531L/katG S315T mutation after 7 days by resazurin microtitre plate assay. A digest of the protocol:
as §1

Experiment [6] concerns Mycobacterium tuberculosis. The experiment is described as follows: Antitubercular activity against multidrug-resistant Mycobacterium tuberculosis 2712 infected in C57BL/6 mouse assessed as tubercular foci index at 28 mg/kg, po administered via gavage over 42 days (excluding weekends) cotreated with prothionamide, levofloxacin and p-aminosalicylic acid (reference value: 3.46 +/- 0.09).

Turning to `CCCn1c(C)cnc1C1CN(C(=O)c2ccc([N+](=O)[O-])o2)C1`, the minimal inhibitory concentration (MIC) in experiment [1] was 3.1 µg/mL (≈ 9.74 µM); in experiment [2], 0.8 µg/mL (≈ 2.51 µM); in experiment [5], 3.1 µg/mL (≈ 9.74 µM). The results for the Activity_index in experiment [3] and in experiment [6] were 1.15 and 2.54, respectively. The Activity in experiment [4] is reported as 10.6 ×10³ CFU.

As for `Cc1cnc(CC2CCN(C(=O)c3ccc([N+](=O)[O-])o3)C2)n1CC1CC1` (stereo not drawn), the values for the minimal inhibitory concentration (MIC) in experiment [1], in experiment [2] and in experiment [5] were 6.2 µg/mL (≈ 17.3 µM), 1.6 µg/mL (≈ 4.46 µM) and 12.5 µg/mL (≈ 34.9 µM), respectively.

For `Cc1cnc(-c2ccccc2)n1CC1CCN(C(=O)c2ccc([N+](=O)[O-])o2)C1` (stereo not drawn), the MIC was determined as 6.2 µg/mL (≈ 16.3 µM) in experiment [1], 3.1 µg/mL (≈ 8.15 µM) in experiment [2] and 6.2 µg/mL (≈ 16.3 µM) in experiment [5].

Take `Cc1cnc(CCNC(=O)c2ccc([N+](=O)[O-])o2)n1C1CCC1`: the MIC in experiment [1], in experiment [2] and in experiment [5] was 12.5 µg/mL (≈ 39.3 µM) in each case.

For `Cc1cnc(C)n1C1CCN(C(=O)c2ccc([N+](=O)[O-])o2)C1` (stereo not drawn), the MIC in experiment [1] amounted to 25 µg/mL (≈ 82.2 µM); in experiment [2], 25 µg/mL (≈ 82.2 µM); in experiment [5], 12.5 µg/mL (≈ 41.1 µM).
